The values below come from ChEMBL document CHEMBL1128177, “A 3-amino-4-hydroxy-3-cyclobutene-1,2-dione-containing glutamate analogue exhibiting high affinity to excitatory amino acid receptors” (J Med Chem, 1995).

The target in assay [1] is T1, Glutamate NMDA receptor (Rattus norvegicus) (UniProt P35439+Q00959+Q00960+Q00961+Q62645+Q8VHN2+Q9R1M7). In words: (§1) Inhibition of stimulus-evoked CA1 pyramidal cell NMDA receptor of the rat hippocampus. Type of assay: functional, tissue-based. In outline: (§2)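 Transverse hippocampal slices (500 µm) from 30-50 day male Sprague-Dawley rats. Schaffer collateral stimulation at 0.1 ms, 4-30 V, 0.1 Hz. Extracellular field potential peak amplitude recorded in CA1 stratum radiatum at 34 °C. Medium held 0.1 mM Mg2+ plus 10 μM CNQX to isolate NMDA responses. Drug doubled every 4 min from subthreshold until >70% decline or 8 mM. IC50 interpolated from the log concentration plot; mean of ≥4 experiments.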

Assay [2] concerns the target T1, Glutamate NMDA receptor (Rattus norvegicus). As to the kind of experiment: Inhibition of stimulus-evoked […] NMDA receptor response in medial perforant path of the rat hippocampus. Format: functional, tissue-based. In outline: (§3)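 Rat hippocampal slices (500 µm, male Sprague-Dawley, 30-50 days) with perforant path stimulation (0.1 ms, 4-30 V, 0.1 Hz). Field potential recorded in the dentate granule cell synaptic field of the lateral or medial perforant path at 34 °C. Drug doubled every 4 min from subthreshold up to >70% inhibition or 8 mM. IC50 interpolated from fractional peak amplitude vs log concentration; mean of ≥4 experiments.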

The species named for assay [3] is Rattus norvegicus. As to the kind of experiment: (§4) Inhibition of stimulus-evoked kainate/AMPA receptor responses in CA1 pyramidal cells of the rat hippocampus after QUIS exposure. Type of assay: functional. In outline:
(§5)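 Schaffer collateral-evoked CA1 field potential in 500 µm rat hippocampal slices, recording medium with 2.4 mM Mg2+, 34 °C. IC50 from 4-min doubling concentration steps, interpolated at 50% peak-amplitude loss; mean of ≥4 experiments. Measured first, then after 5 min 16 μM L-quisqualic acid and washout, then again after 5 min 2 mM L-α-aminoadipic acid and washout.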

For assay [4], the species on record is Rattus norvegicus. In words: Inhibition of stimulus-evoked kainate/AMPA receptor responses in CA1 pyramidal cells of the rat hippocampus after reversal with alpha AA. Type of assay: functional. In outline: as §5
Assay [5] is filed under the species Rattus norvegicus. In words: (§6) Inhibition of stimulus-evoked kainate/AMPA receptor responses in CA1 pyramidal cells of the rat hippocampus before QUIS exposure. Format: functional. In outline: as §5
The species named for assay [6] is Rattus norvegicus. In words: Inhibition of stimulus-evoked response in lateral perforant path of the rat hippocampus.
In assay [7] the target is Glutamate NMDA receptor. The assay is described as §1. Format: functional, tissue-based. In outline:
as §2

Assay [8] deals with Glutamate NMDA receptor. As to the kind of experiment: Inhibition of stimulus-evoked […] NMDA receptor response in lateral perforant path of the rat hippocampus. Type of assay: functional, tissue-based. In outline:
as §3

The species entered for assay [9] is Rattus norvegicus. The description is as §4. Type of assay: functional, organism-based. In outline: as §5
For assay [10], the species on record is Rattus norvegicus. The assay is described as §6. Type of assay: functional, organism-based. In outline:
as §5

Take `N[C@@H](C/N=c1\c(O)c(O)c1=O)C(=O)O`: the C50 in assay [1] was found to be 0.01 mM; in assay [2], 0.0059 mM; in the assay filed under Rattus norvegicus [3] it was 0.00055 mM; in the assay filed under Rattus norvegicus [4], 0.001 mM; in the assay filed under Rattus norvegicus [5], 0.0011 mM; in the assay listed under Rattus norvegicus [6], 0.0034 mM.

The IC50 is the concentration needed to halve the response being measured. A lower IC50 goes with higher potency. Take `NCCC/N=c1\c(O)c(O)c1=O`: the IC50 on Glutamate NMDA receptor [7] is 5.3 mM; at Glutamate NMDA receptor [8], more than 10 mM; in the assay listed under Rattus norvegicus [9] it was more than 10 mM; in the assay listed under Rattus norvegicus [10], more than 10 mM.

Take `Cl.NCC/N=c1\c(O)c(O)c1=O`: the C50 in assay [1] is 3.5 mM; in the assay listed under Rattus norvegicus [3], more than 10 mM; in the assay filed under Rattus norvegicus [5], more than 10 mM; in the assay listed under Rattus norvegicus [6], more than 10 mM.
